Read-outs that look alike come from different tables or passages of the source.
Legend:
K562 = test: CCK8 antiproliferative assay, K562; assay type: cell-based, human; conditions: read-out: Antiproliferative activity (IC50/μM) K562
MV411 = test: CCK8 antiproliferative assay, MV411; assay type: cell-based, human; conditions: read-out: Antiproliferative activity (IC50/μM) MV411; MV411, CCK8, 48 h, means ± SD, n = 3
KU812 = test: CCK8 antiproliferative assay, KU812; assay type: cell-based, human; conditions: read-out: Antiproliferative activity (IC50/μM) KU812
Kasumi-1 = test: CCK8 antiproliferative assay, Kasumi-1; assay type: cell-based, human; conditions: read-out: Antiproliferative activity (IC50/μM) Kasumi-1; Kasumi-1, CCK8, 48 h, means ± SD, n = 3
CCRF-CEM = test: CCK8 antiproliferative assay, CCRF-CEM; assay type: cell-based, human; conditions: read-out: Antiproliferative activity (IC50/μM) CCRF-CEM, CCK8, 48 h, means ± SD, n = 3
HDAC1 = HDAC1 (Homo sapiens, UniProt Q13547); test: HDAC isoform inhibitory activity; assay type: biochemical
HDAC2 = HDAC2 (Homo sapiens, UniProt Q92769); test: HDAC isoform inhibitory activity; assay type: biochemical
HDAC3 = HDAC3 (Homo sapiens, UniProt O15379); test: HDAC isoform inhibitory activity; assay type: biochemical
HDAC10 = target: T1, HDAC10 (Homo sapiens, UniProt Q969S8); test: HDAC isoform inhibitory activity; assay type: biochemical
T1 sequence (Q969S8 1-669): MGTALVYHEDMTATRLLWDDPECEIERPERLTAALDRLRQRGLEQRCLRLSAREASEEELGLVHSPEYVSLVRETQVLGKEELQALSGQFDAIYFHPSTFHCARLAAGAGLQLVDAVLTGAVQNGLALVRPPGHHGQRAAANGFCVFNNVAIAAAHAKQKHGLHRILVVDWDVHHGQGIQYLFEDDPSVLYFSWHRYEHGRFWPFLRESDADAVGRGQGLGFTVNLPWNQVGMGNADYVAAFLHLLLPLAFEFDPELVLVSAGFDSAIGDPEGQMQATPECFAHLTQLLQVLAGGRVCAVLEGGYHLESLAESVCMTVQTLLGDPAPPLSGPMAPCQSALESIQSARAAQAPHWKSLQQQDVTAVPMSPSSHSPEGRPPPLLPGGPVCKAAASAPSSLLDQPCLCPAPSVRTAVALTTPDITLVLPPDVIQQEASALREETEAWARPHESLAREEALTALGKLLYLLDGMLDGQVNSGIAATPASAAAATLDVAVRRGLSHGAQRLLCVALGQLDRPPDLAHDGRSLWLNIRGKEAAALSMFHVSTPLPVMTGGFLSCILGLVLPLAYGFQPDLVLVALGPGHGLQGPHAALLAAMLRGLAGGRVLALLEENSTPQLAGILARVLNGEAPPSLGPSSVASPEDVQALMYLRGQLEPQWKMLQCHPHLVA

MV411 cells = test: Annexin V-FITC/PI apoptosis assay by flow cytometry; assay type: cell-based, human; conditions: 48 hours
Summary of the method: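 MV411 cells seeded at 5 × 10^5 per well and held 24 h at 37 °C, 5% CO2. Test compound was then added at 0, 0.25, 0.5 and 1.0 μM for a further 48 h. Cells were harvested, washed in annexin-binding buffer, stained with annexin V-FITC and PI for 15 min at 37 °C, and analysed by flow cytometry.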

acetylated H3 = test: Western blotting of H3 and acetylated H3; assay type: cell-based, human; conditions: MV411, 0.25, 0.5 and 1.0 μM, 48 hours
[1] = K562, CCK8, 48 h, means ± SD, n = 3
[2] = KU812, CCK8, 48 h, means ± SD, n = 3

HDAC2, sequence (Q92769 whole entry, canonical isoform): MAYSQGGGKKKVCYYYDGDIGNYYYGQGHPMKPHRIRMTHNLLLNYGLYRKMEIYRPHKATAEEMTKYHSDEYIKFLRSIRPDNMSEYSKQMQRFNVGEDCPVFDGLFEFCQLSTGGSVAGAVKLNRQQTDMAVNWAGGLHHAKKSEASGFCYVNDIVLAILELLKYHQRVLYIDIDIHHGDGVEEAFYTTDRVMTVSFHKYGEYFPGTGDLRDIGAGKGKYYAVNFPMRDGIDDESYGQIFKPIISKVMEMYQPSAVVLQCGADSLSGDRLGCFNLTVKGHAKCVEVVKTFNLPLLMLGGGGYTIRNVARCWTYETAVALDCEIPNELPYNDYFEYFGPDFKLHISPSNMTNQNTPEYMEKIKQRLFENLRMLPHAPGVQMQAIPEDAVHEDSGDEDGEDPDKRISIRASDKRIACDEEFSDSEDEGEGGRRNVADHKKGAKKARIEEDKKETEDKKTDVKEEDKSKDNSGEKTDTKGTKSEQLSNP
HDAC3, sequence (O15379 whole entry, canonical isoform): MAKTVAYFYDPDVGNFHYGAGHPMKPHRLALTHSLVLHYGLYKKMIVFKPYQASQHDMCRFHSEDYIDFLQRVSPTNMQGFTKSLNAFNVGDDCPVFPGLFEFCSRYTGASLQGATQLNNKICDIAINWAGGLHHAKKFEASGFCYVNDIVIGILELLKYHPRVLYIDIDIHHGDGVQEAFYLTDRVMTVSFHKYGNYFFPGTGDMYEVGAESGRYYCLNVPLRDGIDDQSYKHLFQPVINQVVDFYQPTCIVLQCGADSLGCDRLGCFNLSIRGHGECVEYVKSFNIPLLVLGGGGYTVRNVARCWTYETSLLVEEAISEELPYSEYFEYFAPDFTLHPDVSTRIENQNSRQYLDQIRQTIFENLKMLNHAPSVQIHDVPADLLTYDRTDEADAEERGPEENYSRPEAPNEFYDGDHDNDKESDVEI
HDAC3, sequence (Q9Y618 395-489 partner limits assumed): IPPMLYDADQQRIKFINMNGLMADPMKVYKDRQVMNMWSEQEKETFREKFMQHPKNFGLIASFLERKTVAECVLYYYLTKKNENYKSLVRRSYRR
HDAC1, sequence (Q13547 whole entry, canonical isoform): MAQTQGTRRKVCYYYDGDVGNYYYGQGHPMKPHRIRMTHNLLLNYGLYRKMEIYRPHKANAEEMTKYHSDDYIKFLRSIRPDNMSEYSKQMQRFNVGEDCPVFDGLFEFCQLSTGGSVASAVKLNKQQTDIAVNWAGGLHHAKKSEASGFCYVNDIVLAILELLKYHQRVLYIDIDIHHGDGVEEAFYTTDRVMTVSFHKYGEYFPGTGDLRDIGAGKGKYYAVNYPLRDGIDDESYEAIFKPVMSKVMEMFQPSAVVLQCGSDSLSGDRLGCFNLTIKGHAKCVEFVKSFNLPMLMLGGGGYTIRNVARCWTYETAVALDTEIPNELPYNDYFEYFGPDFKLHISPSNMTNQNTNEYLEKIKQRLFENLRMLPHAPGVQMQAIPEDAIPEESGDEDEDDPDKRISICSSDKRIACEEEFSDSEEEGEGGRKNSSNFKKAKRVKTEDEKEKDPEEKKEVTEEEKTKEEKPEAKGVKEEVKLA

| IC50 (K562; Homo sapiens, K562, 48 h) [µM] | Molecule | IC50 (KU812; Homo sapiens, KU812, 48 h) [µM] | further results |
| --- | --- | --- | --- |
| – | 4-(2-(4-(((3R,4R)-4-(3,4-Dimethoxybenzyl)-2-oxotetrahydrofuran-3-yl)methyl)-2-methoxyphenoxy)acetamido)-N-hydroxybenzamide [B6] | – | IC50 (K562; [1]): > 5 µM; IC50 (MV411): > 5 µM; IC50 (KU812; [2]): > 5 µM; IC50 (Kasumi-1): > 5 µM; IC50 (CCRF-CEM): > 5 µM |
| – | 4-(4-(((3R,4R)-4-(3,4-Dimethoxybenzyl)-2-oxotetrahydrofuran-3-yl)methyl)-2-methoxyphenoxy)-N-hydroxypentanamide [A1] | – | IC50 (K562; [1]): > 5 µM; IC50 (MV411): > 5 µM; IC50 (KU812; [2]): > 5 µM; IC50 (Kasumi-1): > 5 µM; IC50 (CCRF-CEM): > 5 µM |
| > 5 | COc1ccc(C[C@H]2COC(=O)[C@@H]2Cc2ccc(OCCCCC(=O)NO)c(OC)c2)cc1OC [A2, 5-(4-(((3R,4R)-4-(3,4-Dimethoxybenzyl)-2-oxotetrahydrofuran-3-yl)methyl)-2-methoxyphenoxy)-N-hydroxypentanamide] | > 5 | – |
| 2.12 ± 0.12 | COc1ccc(C[C@H]2COC(=O)[C@@H]2Cc2ccc(OCCCCCC(=O)NO)c(OC)c2)cc1OC [A3, 6-(4-(((3R,4R)-4-(3,4-Dimethoxybenzyl)-2-oxotetrahydrofuran-3-yl)methyl)-2-methoxyphenoxy)-N-hydroxyhexanamide] | 3.88 ± 1.06 | – |
| 1.19 ± 0.25 | COc1ccc(C[C@H]2COC(=O)[C@@H]2Cc2ccc(OCCCCCCC(=O)NO)c(OC)c2)cc1OC [A4, 7-(4-(((3R,4R)-4-(3,4-Dimethoxybenzyl)-2-oxotetrahydrofuran-3-yl)methyl)-2-methoxyphenoxy)-N-hydroxyheptanamide] | 1.41 ± 0.75 | – |
| > 5 | COc1ccc(C[C@H]2COC(=O)[C@@H]2Cc2ccc(OCC(=O)N3CCC(C(=O)NO)CC3)c(OC)c2)cc1OC [A8, 1-(2-(4-(((3R,4R)-4-(3,4-Dimethoxybenzyl)-2-oxotetrahydrofuran-3-yl)methyl)-2-methoxyphenoxy)acetyl)-N-hydroxypiperidine-4-carboxamide] | > 5 | – |
| > 5 | COc1ccc(C[C@H]2COC(=O)[C@@H]2Cc2ccc(OCc3cn(CC(=O)NO)nn3)c(OC)c2)cc1OC [A10, 2-(4-((4-(((3R,4R)-4-(3,4-Dimethoxybenzyl)-2-oxotetrahydrofuran-3-yl)methyl)-2-methoxyphenoxy)methyl)-1H-1,2,3-triazol-1-yl)-N-hydroxyacetamide] | > 5 | – |
| 24.2 ± 3.12 | COc1cc(C[C@H]2C(=O)OC[C@@H]2Cc2ccc(OC)c(OC)c2)ccc1O [Arctigenin, reference compound] | > 30 | IC50 (MV411): 4.27 ± 1.68 µM |
| > 5 | COc1ccc(C[C@H]2COC(=O)[C@@H]2Cc2ccc(OCC(=O)NCC(=O)Nc3ccccc3N)c(OC)c2)cc1OC [B1, N-(2-Aminophenyl)-2-(2-(4-(((3R,4R)-4-(3,4-dimethoxybenzyl)-2-oxotetrahydrofuran-3-yl)methyl)-2-methoxyphenoxy)acetamido)acetamide] | > 5 | – |
| > 5 | COc1ccc(C[C@H]2COC(=O)[C@@H]2Cc2ccc(OCC(=O)NCCC(=O)Nc3ccccc3N)c(OC)c2)cc1OC [B2, N-(2-Aminophenyl)-3-(2-(4-(((3R,4R)-4-(3,4-dimethoxybenzyl)-2-oxotetrahydrofuran-3-yl)methyl)-2-methoxyphenoxy)acetamido)propanamide] | > 5 | – |
| > 5 | COc1ccc(C[C@H]2COC(=O)[C@@H]2Cc2ccc(OCC(=O)NCCCCC(=O)Nc3ccccc3N)c(OC)c2)cc1OC [B4, N-(2-Aminophenyl)-5-(2-(4-(((3R,4R)-4-(3,4-dimethoxybenzyl)-2-oxotetrahydrofuran-3-yl)methyl)-2-methoxyphenoxy)acetamido)pentanamide] | > 5 | – |
| 1.96 ± 0.19 | COc1ccc(C[C@H]2COC(=O)[C@@H]2Cc2ccc(OCC(=O)Nc3ccc(C(=O)Nc4ccccc4N)cc3)c(OC)c2)cc1OC [B7, N-(2-Aminophenyl)-4-(2-(4-(((3R,4R)-4-(3,4-dimethoxybenzyl)-2-oxotetrahydrofuran-3-yl)methyl)-2-methoxyphenoxy)acetamido)benzamide] | 2.09 ± 0.31 | IC50 (HDAC1): 261 nM; IC50 (HDAC2): 131 nM; IC50 (HDAC3): 299 nM; IC50 (HDAC10): 1750 nM; overall proportion of apoptotic cells (Q1-UR + Q1-LR) (MV411 cells; MV411, 0.5 μM): 37.90%; overall proportion of apoptotic cells (Q1-UR + Q1-LR) (MV411 cells; MV411, 1.0 μM): 77.00%; overall proportion of apoptotic cells (Q1-UR + Q1-LR) (MV411 cells; MV411, lowest concentration (printed 0.25 μM and 0.1 μM)): 21.84%; level of acetylated H3 (western blot) (acetylated H3): significantly increased the level of acetylated H3 |
| > 5 | COc1ccc(C[C@H]2COC(=O)[C@@H]2Cc2ccc(OCc3cn(CC(=O)Nc4ccccc4N)nn3)c(OC)c2)cc1OC [B8, N-(2-Aminophenyl)-2-(4-((4-(((3R,4R)-4-(3,4-dimethoxybenzyl)-2-oxotetrahydrofuran-3-yl)methyl)-2-methoxyphenoxy)methyl)-1H-1,2,3-triazol-1-yl)acetamide] | > 5 | – |
| 2.68 ± 0.65 | Nc1cc(F)ccc1NC(=O)c1ccc(CNC(=O)/C=C/c2cccnc2)cc1 [Tucidinostat, tucidinostat, reference compound] | 4.26 ± 0.48 | – |
| – | N-(2-Aminophenyl)-5-(2-(4-(((3R,4R)-4-(3,4-dimethoxybenzyl)-2-oxotetrahydrofuran-3-yl)methyl)-2-methoxyphenoxy)acetamido)pentanamide [B5] | – | IC50 (K562; [1]): > 5 µM; IC50 (MV411): > 5 µM; IC50 (KU812; [2]): > 5 µM; IC50 (Kasumi-1): > 5 µM; IC50 (CCRF-CEM): > 5 µM |
